The source of these data is paper PMC3748600 (Chembiochem : a European journal of chemical biology, 2012).

Series [1] has as its system human cannabinoid receptor CB1. Conditions: cited from earlier work.
The subject of another series is a different cell line. Conditions: cited from earlier work.
Another series deals with MCF7 breast cancer cells. Nature of the series: Cell viability assay. Format: cell-based. To be noted: up to 100 μM, 48 h, MTT. The gist of the method:
(§1)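 Cells grown in DMEM with 10% FBS at 37 °C, 5% CO2. Seeded at 10,500 cells/well (MCF7) or 11,000 cells/well (HT-29). After 24 h, treated with various concentrations of the test compound or solvent control (1% EtOH). Viability was read by MTT after 48 h.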

The target of series [2] is T1, CB1 receptor (Homo sapiens, UniProt P21554). Nature of the series: cAMP functional assay, forskolin-stimulated, CHO-K1 cells expressing CB1. Type of series: cell-based. To be noted: through CB1 receptor.
T1 sequence (P21554 whole entry): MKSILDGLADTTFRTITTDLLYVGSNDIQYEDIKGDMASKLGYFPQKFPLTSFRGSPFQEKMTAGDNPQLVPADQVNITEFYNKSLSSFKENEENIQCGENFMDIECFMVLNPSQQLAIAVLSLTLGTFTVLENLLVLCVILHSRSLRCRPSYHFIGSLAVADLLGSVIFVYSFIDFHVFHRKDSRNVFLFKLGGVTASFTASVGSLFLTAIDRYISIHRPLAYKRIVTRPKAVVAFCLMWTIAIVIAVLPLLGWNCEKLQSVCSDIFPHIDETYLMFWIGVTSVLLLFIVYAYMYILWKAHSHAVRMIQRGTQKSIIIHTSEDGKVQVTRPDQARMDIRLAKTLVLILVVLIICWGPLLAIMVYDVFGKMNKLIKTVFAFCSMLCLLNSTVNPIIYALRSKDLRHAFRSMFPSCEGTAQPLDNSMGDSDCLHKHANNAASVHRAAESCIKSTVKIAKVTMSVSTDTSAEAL
Series [3] addresses T2, CB2 receptor (Homo sapiens, UniProt P34972). As to the kind of experiment: cAMP functional assay, forskolin-stimulated, CHO-K1 cells expressing CB2. Type of series: cell-based. Conditions: through CB2 receptor.
Series [4] relates to NO production in RAW 264.7 mouse macrophage cells. As to the kind of experiment: NO assay in LPS-induced RAW 264.7 macrophages. Type of series: cell-based. Conditions: read-out: IC50, inhibition of NO production; LPS-induced RAW 264.7, 24 h. Put shortly: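 Mouse RAW 264.7 cells in DMEM with 10% FBS, 5% CO2, seeded at 2 × 10^4 cells/well. After 24 h, test compound or solvent control (1% EtOH) was added, then LPS (0.5 μg/mL). Medium nitrite was measured after 24 h by Griess reagent: sulfanilamide, then naphthylethylenediamine-HCl, 5 min each at RT in the dark, A540. Quantified against a 0–100 μM nitrite standard curve; duplicates.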

Series [5] concerns the target T1, CB1 receptor. As to the kind of experiment: Cannabinoid CB1 receptor binding assay. Conditions: read-out: CB1 Ki; human recombinant CB1 in HEK-293 cells, [3H]CP-55940 0.5 nM.
In series [6] the target is T2, CB2 receptor. As to the kind of experiment: Cannabinoid CB2 receptor binding assay. Conditions: read-out: CB2 Ki; human recombinant CB2 in HEK-293 cells, [3H]CP-55940 0.5 nM.
For series [7], the system named is HT-29 colon adenocarcinoma cells. Nature of the series: Cell viability assay. Conditions: 48 h, MTT. Format: cell-based. Put shortly:
as §1

Series [8] deals with T3, fatty acid amide hydrolase (FAAH) (Homo sapiens, UniProt O00519).
T3 sequence (O00519 1-579): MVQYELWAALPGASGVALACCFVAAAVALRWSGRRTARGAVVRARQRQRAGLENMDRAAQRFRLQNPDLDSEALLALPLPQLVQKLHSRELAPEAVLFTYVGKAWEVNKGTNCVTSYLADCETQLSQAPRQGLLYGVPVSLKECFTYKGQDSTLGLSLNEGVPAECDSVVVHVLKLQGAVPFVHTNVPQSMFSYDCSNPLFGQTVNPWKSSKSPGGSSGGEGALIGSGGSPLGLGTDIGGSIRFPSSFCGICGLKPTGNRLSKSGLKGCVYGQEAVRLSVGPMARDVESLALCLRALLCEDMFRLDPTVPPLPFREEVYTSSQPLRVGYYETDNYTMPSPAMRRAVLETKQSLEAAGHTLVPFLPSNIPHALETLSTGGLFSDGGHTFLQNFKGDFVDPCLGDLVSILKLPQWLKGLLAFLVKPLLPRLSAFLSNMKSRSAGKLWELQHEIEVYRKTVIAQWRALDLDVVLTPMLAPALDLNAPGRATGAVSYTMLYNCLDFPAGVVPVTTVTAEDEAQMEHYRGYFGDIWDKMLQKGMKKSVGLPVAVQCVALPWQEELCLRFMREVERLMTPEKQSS
Nature of the series: FAAH inhibitor enzyme assay. Format: biochemical. Conditions: tested at 10 and 100 μM. Put shortly:
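Kit FAAH enzyme was preincubated in assay buffer with the test compound (10 and 100 μM) or solvent control. The reaction was started with AMC arachidonoyl amide substrate (20 μM final) and run for 30 min at 37 °C. Fluorescence was read at ex 350 nm / em 455 nm.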

The test system of the next series is RAW 264.7 cells. Nature of the series: Cellular viability of RAW 264.7 macrophages. Type of series: cell-based, mouse. To be noted: RAW 264.7, up to 25 μM.

SMILES strings stand for the structures.

T2 sequence (P34972 whole entry): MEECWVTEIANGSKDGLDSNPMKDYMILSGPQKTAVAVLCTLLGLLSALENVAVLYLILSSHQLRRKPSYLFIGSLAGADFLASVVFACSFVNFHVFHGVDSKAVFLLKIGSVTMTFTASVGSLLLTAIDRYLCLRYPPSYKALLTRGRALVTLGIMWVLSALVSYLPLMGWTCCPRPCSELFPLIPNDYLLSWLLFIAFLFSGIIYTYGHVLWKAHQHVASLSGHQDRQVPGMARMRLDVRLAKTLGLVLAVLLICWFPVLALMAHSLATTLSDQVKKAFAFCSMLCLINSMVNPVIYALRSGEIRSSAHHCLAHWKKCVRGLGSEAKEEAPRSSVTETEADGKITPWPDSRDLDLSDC

For `CCCCCCCCCCCCC/C=C/CCC(=O)N(C)[C@H](CO)COC` [Compound 4, serinolamide A], the “Selectivity for the CB1 receptor over CB2” value in [1] (human CB1 vs CB2 binding) is given as “more than 5 fold”. In addition, in series [1] (read-out: CB1 Ki, human CB1), the Ki (commonly the dissociation constant of the complex between target and ligand, obtained from inhibition or displacement) is 1.3 µM. In addition, the Cytotoxic properties entry with a different cell line is “showed some cytotoxic properties”.

Regarding `CCCCCCCCCCCCC/C=C/CCC(=O)N[C@H](CO)COC` [Compound 5, Serinolamide B], in the series on MCF7 breast cancer cells, the “Cytotoxicity against MCF7” value is given as “failed to show significant cytotoxicity”. In addition, the “Functional mode at CB1 (inhibition of forskolin-stimulated cAMP accumulation)” value on CB1 receptor [2] is given as “cannabinoid receptor agonists”. Further, the “Functional mode at CB2 (inhibition of forskolin-stimulated cAMP accumulation)” value on CB2 receptor [3] was “cannabinoid receptor agonists”. Moreover, the concentration for half-maximal inhibition (IC50) (usually the concentration that gives 50% inhibition) in series [4] was more than 25 µM. Further, the Ki on CB1 receptor [5] turned out to be 16.4 µM; on CB2 receptor [6], 5.2 µM. In series [7] (up to 100 μM), the “Cytotoxicity against HT-29” value is on record as “failed to show significant cytotoxicity”. The FAAH inhibition result in series [8] is “no considerable inhibitory effects”.

As to `CCCCCCC[C@@H](C/C=C/CCC(=O)N(C)C/C(=C/Cl)C/C(=C\C(=O)N1CC(O)CC1=O)OC)OC` (stereo partly shown) [Compound 6, malyngamide B], on CB1 receptor [2], the “Functional mode at CB1 (inhibition of forskolin-stimulated cAMP accumulation)” value is reported as “cannabinoid receptor agonists”. Further, the “Functional mode at CB2 (inhibition of forskolin-stimulated cAMP accumulation)” value on CB2 receptor [3] was “cannabinoid receptor agonists”. The IC50 in series [4] turned out to be 6.2 µM; in series [7] (read-out: IC50, cytotoxicity to HT-29 cells), 26 µM. For the same compound, the Ki on CB1 receptor [5] is 3.6 µM; at CB2 receptor [6] it was 2.6 µM. Besides, the “Effect on cellular viability” value in the series on RAW 264.7 cells is “without affecting cellular viability”. The FAAH inhibition entry in [8] was “no considerable inhibitory effects”.
